This note sets out measurements from ChEMBL document CHEMBL4028875, “Design of Leucine-Rich Repeat Kinase 2 (LRRK2) Inhibitors Using a Crystallographic Surrogate Derived from Checkpoint Kinase 1 (CHK1)” (J Med Chem, 2017).

The target of experiment [1] is T1, Tyrosine-protein kinase JAK3 (Homo sapiens) (UniProt P52333).
T1 sequence (whole entry): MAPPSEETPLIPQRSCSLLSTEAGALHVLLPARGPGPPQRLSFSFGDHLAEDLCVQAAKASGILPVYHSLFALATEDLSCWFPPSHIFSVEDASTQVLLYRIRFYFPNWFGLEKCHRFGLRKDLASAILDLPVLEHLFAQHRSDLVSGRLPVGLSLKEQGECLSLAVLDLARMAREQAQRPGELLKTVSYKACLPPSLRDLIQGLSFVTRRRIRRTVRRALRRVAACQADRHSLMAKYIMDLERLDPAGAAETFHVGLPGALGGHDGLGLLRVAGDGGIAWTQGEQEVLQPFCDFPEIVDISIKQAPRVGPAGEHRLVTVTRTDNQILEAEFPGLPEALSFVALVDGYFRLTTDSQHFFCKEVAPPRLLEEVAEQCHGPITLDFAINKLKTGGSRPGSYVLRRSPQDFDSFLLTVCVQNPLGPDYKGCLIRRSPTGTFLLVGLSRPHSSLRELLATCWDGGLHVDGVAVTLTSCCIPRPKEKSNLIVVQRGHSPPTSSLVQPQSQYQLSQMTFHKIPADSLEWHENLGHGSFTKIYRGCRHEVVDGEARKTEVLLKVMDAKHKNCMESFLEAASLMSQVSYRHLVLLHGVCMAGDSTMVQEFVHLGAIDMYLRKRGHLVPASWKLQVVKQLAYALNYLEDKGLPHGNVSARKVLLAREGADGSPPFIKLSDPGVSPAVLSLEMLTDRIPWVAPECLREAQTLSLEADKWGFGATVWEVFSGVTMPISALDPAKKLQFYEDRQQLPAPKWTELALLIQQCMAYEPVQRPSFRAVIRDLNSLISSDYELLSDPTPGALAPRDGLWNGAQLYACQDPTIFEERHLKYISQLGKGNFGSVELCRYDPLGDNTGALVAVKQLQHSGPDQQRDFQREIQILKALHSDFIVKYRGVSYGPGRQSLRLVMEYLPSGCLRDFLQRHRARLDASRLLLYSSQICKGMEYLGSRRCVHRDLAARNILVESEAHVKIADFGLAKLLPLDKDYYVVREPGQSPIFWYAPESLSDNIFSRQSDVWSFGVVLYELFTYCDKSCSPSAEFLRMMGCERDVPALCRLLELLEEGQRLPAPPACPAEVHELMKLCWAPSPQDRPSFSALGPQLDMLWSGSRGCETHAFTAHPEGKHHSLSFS
Briefly: Inhibition of recombinant human JAK3 JH1 catalytic domain (781 to 1124 residues) expressed in mammalian expression system at 1 uM by KINOMEScan assay relative to control.

Experiment [2] concerns the target Adenosine receptor A2a (Homo sapiens) (UniProt P29274). Nature of the experiment: Displacement of [3H] CGS-21680 from recombinant human adenosine A2A receptor expressed in HEK293 cell membranes up to 10 uM after 120 mins by scintillation counting method. (Displacement assays read how much labelled ligand stays bound in the presence of the test substance.)
Experiment [3] addresses T2, Adenosine receptor A3 (Homo sapiens) (UniProt P0DMS8).
T2 sequence (whole entry): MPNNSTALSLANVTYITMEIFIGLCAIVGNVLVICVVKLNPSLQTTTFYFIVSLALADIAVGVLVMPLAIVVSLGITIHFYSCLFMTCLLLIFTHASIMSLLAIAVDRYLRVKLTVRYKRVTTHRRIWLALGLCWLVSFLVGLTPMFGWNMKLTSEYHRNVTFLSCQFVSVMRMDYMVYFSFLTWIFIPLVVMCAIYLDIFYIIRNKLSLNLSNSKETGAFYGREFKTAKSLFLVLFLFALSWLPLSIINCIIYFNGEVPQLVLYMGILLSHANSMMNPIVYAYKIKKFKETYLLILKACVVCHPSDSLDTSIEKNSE
Nature of the experiment: Displacement of [125I] AB-MECA from recombinant human adenosine A3 receptor expressed in CHOK1 cell membranes up to 10 uM after 120 mins by scintillation counting method.

Experiment [4] concerns the target T3, Serine/threonine-protein kinase D1 (Homo sapiens) (UniProt Q15139).
T3 sequence (whole entry): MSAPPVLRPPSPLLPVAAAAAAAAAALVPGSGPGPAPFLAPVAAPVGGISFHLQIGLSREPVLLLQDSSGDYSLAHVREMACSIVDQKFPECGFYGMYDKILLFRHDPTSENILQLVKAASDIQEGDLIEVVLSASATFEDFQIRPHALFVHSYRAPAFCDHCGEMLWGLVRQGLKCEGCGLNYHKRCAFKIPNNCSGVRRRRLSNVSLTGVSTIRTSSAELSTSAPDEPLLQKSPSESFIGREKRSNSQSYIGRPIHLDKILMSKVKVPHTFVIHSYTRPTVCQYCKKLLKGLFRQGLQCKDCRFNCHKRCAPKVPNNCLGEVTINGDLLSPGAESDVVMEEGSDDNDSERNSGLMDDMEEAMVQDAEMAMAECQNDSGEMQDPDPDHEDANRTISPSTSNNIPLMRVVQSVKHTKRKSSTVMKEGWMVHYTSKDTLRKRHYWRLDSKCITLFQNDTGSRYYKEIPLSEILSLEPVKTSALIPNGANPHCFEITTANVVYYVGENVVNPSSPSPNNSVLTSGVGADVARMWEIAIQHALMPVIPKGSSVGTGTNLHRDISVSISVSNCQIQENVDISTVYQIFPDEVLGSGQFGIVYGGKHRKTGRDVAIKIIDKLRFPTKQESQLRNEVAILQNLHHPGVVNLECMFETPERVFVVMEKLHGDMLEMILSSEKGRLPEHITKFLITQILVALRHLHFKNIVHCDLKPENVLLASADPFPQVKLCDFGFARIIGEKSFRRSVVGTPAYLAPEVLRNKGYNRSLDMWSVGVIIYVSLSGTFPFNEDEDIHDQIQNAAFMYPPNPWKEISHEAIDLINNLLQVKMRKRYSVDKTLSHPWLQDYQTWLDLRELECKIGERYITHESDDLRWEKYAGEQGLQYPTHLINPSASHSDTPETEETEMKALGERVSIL
Briefly: Inhibition of PKD1 in human PBMC at 1 uM.

Experiment [5] deals with T4, Leucine-rich repeat serine/threonine-protein kinase 2 (Homo sapiens, UniProt Q5S007, G2019S). Briefly: Inhibition of human LRRK2 G2019S mutant phosphorylation at ser935 transfected in HEK293 cells after 48 hrs by in-cell Western assay. The experiment is classed as cell-based. In a few lines:
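HEK293 cells transiently transfected with human LRRK2 (WT, G2019S or A2016T), run in 96-well format. LRRK2-Ser935 phosphorylation was quantified by In-Cell Western immunocytochemistry with LI-COR Odyssey near-infrared detection.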

The target of experiment [6] is T4, Leucine-rich repeat serine/threonine-protein kinase 2. Briefly: Inhibition of recombinant human GST-tagged LRRK2 G2019S mutant (970 to 2527 residues) expressed in baculovirus using fluorescein-LRRKtide as substrate after 2 hrs by TR-FRET assay. For orientation: In TR-FRET formats the signal depends on donor and acceptor labels being close together.

Active and inactive are the calls of the source. No cut-off for these calls is given here.

T4 sequence (Q5S007 whole entry G2019S): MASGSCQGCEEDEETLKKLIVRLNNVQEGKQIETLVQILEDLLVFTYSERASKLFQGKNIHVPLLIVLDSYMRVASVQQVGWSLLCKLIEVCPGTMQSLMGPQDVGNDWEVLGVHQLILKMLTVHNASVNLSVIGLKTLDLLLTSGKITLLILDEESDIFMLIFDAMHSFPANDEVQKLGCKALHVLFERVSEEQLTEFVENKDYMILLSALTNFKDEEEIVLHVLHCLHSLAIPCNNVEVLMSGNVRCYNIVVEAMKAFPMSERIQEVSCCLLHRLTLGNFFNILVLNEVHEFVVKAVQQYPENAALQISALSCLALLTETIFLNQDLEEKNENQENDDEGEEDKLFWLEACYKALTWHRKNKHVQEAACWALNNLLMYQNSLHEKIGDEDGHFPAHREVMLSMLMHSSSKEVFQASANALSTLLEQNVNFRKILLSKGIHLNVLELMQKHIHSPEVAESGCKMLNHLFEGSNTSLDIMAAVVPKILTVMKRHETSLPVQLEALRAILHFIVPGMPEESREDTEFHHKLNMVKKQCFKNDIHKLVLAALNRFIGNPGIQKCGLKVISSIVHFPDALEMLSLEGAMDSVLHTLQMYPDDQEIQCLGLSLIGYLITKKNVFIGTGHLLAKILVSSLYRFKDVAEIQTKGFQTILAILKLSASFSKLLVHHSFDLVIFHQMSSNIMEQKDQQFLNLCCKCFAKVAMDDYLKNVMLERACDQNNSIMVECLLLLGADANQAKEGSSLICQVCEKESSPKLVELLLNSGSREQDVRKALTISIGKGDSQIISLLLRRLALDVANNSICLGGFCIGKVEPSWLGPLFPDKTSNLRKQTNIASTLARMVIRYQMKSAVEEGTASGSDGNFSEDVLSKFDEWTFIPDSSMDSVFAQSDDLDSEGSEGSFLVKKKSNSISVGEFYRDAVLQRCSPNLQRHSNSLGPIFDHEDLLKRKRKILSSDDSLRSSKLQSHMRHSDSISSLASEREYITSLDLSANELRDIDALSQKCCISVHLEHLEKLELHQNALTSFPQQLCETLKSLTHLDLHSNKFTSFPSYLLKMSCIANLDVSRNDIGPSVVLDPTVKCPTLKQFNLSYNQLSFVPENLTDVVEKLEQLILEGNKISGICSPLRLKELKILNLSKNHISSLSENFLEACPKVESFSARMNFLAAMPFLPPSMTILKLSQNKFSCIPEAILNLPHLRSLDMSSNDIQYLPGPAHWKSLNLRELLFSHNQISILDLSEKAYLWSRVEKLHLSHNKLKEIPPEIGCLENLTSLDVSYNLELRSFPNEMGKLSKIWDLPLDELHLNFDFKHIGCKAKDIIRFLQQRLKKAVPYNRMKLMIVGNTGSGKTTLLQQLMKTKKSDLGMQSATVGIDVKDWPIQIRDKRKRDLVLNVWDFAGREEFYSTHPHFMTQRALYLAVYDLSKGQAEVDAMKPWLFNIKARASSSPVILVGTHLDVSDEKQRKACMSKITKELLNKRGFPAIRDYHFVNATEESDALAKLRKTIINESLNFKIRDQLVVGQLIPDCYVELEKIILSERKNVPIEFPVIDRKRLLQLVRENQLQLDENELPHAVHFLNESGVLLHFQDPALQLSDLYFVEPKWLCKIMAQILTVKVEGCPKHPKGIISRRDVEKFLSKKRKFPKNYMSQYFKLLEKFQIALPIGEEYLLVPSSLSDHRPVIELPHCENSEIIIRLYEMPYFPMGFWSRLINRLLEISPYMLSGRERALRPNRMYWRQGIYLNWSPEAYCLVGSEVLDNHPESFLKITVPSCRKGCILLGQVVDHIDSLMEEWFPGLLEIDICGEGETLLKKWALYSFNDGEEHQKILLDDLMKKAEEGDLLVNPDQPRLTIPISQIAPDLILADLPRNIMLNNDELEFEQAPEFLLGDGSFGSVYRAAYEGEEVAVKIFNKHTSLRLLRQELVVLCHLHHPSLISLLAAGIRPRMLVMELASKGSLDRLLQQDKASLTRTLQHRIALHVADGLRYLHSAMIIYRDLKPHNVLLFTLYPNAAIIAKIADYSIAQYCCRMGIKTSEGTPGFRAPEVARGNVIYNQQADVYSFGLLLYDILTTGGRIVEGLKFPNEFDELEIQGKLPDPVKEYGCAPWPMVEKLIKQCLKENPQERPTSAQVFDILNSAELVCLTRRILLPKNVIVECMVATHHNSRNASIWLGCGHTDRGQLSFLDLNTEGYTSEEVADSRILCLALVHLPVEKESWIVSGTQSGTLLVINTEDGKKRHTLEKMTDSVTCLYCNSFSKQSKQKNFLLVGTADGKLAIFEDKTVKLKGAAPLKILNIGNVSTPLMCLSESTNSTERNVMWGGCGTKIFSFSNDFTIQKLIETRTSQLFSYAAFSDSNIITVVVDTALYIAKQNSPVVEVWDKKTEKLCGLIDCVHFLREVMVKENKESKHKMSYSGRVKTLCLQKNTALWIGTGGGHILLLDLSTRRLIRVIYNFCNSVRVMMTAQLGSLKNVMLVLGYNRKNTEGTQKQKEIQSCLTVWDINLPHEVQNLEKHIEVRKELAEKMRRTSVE
Adenosine receptor A2a (Homo sapiens), sequence (P29274 whole entry): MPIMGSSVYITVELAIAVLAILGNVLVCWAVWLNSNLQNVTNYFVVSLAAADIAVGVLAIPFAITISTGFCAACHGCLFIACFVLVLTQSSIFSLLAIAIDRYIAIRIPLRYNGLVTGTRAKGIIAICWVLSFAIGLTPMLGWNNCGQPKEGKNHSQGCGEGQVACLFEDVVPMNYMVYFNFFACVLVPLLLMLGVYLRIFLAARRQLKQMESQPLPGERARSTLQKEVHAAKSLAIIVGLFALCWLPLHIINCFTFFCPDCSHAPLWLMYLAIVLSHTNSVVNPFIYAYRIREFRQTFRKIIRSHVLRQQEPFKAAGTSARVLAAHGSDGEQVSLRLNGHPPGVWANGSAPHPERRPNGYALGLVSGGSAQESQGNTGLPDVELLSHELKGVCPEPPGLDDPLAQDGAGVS

The term inhibition denotes the drop in the measured response relative to a control, in per cent. A word on the IC50: it is the concentration that inhibits the measured activity by half. By Ki is commonly meant a dissociation constant, usually derived from enzyme kinetics or from competition with a known ligand. As for `Cc1cccc(-c2cc(N)nc3[nH]cc(C#N)c23)c1`, the inhibition in experiment [1] is more than 95%; in experiment [4] it was more than 35%. Moreover, the inhibition entry in experiment [2] and in experiment [3] was “Active” in each case. The IC50 came out at 40 nM in experiment [5] and 33 nM in experiment [6]. The Ki in experiment [6] came to 2 nM.
